Assay results gathered from unrelated publications.
Compare with care: the assays were run in different laboratories.
MAOB: Amine oxidase [flavin-containing] B (MAOB, Homo sapiens, UniProt P27338)
ADRB1: Beta-1 adrenergic receptor (ADRB1, Homo sapiens, UniProt P08588)

With `CC[C@H](C)[C@H](NC(=O)[C@H](Cc1c[nH]c2ccccc12)NC(=O)[C@H](C)NC(=O)[C@@H]1CSCC(=O)N[C@@H](Cc2ccc(O)cc2)C(=O)NCC(=O)N[C@@H](CCC(N)=O)C(=O)N[C@@H](CO)C(=O)N[C@@H](Cc2c[nH]cn2)C(=O)N[C@@H](CO)C(=O)N[C@@H](C)C(=O)N[C@@H](Cc2c[nH]c3ccccc23)C(=O)N1)C(=O)N[C@@H](CC(N)=O)C(=O)N[C@@H](Cc1ccc(O)cc1)C(=O)N[C@@H](CC(N)=O)C(=O)N1CCC[C@H]1C(N)=O` the IC50 was 6 µM (Pancreatic alpha-amylase (Homo sapiens, UniProt P04746); enzyme activity; inhibitor; absorbance).
With `C#CCN(C)c1nc(NCCCC2CCN(Cc3ccccc3)CC2)c(C#N)cc1C#N` the IC50 was 6.11 µM (MAOB; enzyme activity; inhibitor; fluorescence; with preincubation).
`Cc1cc(SCc2sc(-c3ccc(C(F)(F)F)c(F)c3)nc2C)ccc1OCC(=O)O` gave an IC50 of 22.9 µM (Retinoic acid receptor RXR-alpha (RXRA, Homo sapiens, UniProt P19793); reporter gene; antagonist; luciferase).
For `C#CCNc1nc(NCCCC2CCN(Cc3ccccc3)CC2)c(C#N)c(-c2ccccc2)c1C#N`, the IC50 was greater than 100 µM (MAOB; enzyme activity; inhibitor; fluorescence; with preincubation).
With `[Ba+2].[Cl-].[Cl-]` the IC50 was 8.2 µM (Inward rectifier potassium channel 2 (KCNJ2, Homo sapiens, UniProt P63252); ion current; inhibitor).
The IC50 of `C#CCNc1nc(NCCC2CCN(Cc3ccccc3)CC2)c(C#N)c(-c2ccccc2)c1C#N` is reported as greater than 100 µM (MAOB; enzyme activity; inhibitor; fluorescence; with preincubation).
The IC50 of `COc1ncccc1-c1cnn2ccc(N3CCN(C(=O)OC(C)C)CC3)nc12` is reported as greater than 30 µM (MAOB; enzyme activity; inhibitor).
With `CSCC[C@@H]1NC(=O)[C@H](CC(N)=O)NC(=O)[C@H](CCCNC(=N)N)NC(=O)[C@H]([C@@H](C)O)NC(=O)[C@H](Cc2ccc(O)cc2)NC(=O)[C@@H](NC(=O)[C@H](C)N)CSSC[C@@H](C(N)=O)NC(=O)[C@H](CCC(N)=O)NC(=O)[C@H](CC(N)=O)NC1=O` the IC50 was 406 µM (Lysine-specific demethylase 4C (KDM4C, Homo sapiens, UniProt Q9H3R0); enzyme activity; inhibitor; TR-FRET).
With `CCOc1ccccc1OCCN[C@H](C)Cc1ccc(OC)c(S(N)(=O)=O)c1` the IC50 was 2.5 µM (ADRB1; ligand displacement; radioligand).
The IC50 of `C#CCNc1nc(NCCCCC2CCN(Cc3ccccc3)CC2)c(C#N)c(-c2ccccc2)c1C#N` is reported as greater than 100 µM (MAOB; enzyme activity; inhibitor; fluorescence; with preincubation).
The IC50 of `O=[N+]([O-])c1cc(Cl)c(O)c(Cl)c1` is reported as 0.245 µM (Sulfotransferase 1A1 (SULT1A1, Homo sapiens, UniProt P50225); enzyme activity; inhibitor).
For `O=c1c2ccccc2[nH]c(=S)n1-c1ccccc1`, the IC50 was 84.5 µM (Serine protease 1 (PRSS1, Bos taurus, UniProt P00760); enzyme activity; inhibitor).
The IC50 of `C[C@H](N)Cn1ncc2ccc3c(c21)CCCO3` is reported as 5 µM (ADRB1; ligand displacement; radioligand).
